Values after ≈ are worked out from the molar mass of the structure shown. “Also recorded” adds a separate entry of the source.

Data set [1] deals with M. separata. The conditions noted are these: at 5 μg/mL concentration; cited from earlier work.
For data set [2], the target named is electric eel (Electrophorus electricus) AChE (Electrophorus electricus, UniProt O42275). In words: Acetylcholinesterase. In kind it is biochemical. The following applies: for inhibition at 4 µg/mL / inhibition at 20 µg/mL / inhibition at 100 µg/mL / inhibition at 250 µg/mL: read-out: AChE inhibitory activity. The method in brief:
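Electric eel AChE (0.25 IU/mL) was mixed with pH 8 phosphate buffer and test compound solution (500, 100, 20 or 4 μg/mL, diluted in water from DMSO stock) and held 15 min at 25 °C. DTNB (2.5 mM) and acetylthiocholine iodide (2.5 mM) were added, followed by 10 min more at 25 °C. Absorbance was read at 405 nm. Galantamine was the positive control, run in triplicate plates.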

Data set [3] concerns Aedes aegypti larvae. Kind of data set: Mosquito larvicidal assay. In kind it is in vivo. The conditions noted are these: for LC90: (95% confidence limits); for LC50: Aedes aegypti. The method in brief: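 Larvae came from later generations of a wild-derived Ae. aegypti colony kept at 25 ± 2 °C, 65–75% RH and 12:12 h light/dark. Twenty larvae per 150 mL of test solution were exposed at 100 down to 1.5625 μg/mL (twofold steps plus 75), with DMSO as vehicle. Controls were permethrin and DMSO (1 mL/150 mL). Mortality was scored at 24–96 h over four independent experiments.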

The nature of data set [4]: Solubility of compounds for larvicidal testing. Type of data set: physicochemical. The conditions noted are these: larvicidal test, compounds dissolved in DMSO.
The subject of data set [5] is Plutella xylostella. The following applies: at 500 μg/mL; cited from earlier work.
The subject of data set [6] is Anopheles arabiensis. The conditions noted are these: compared with temephos; cited from earlier work.

Chain of electric eel (Electrophorus electricus) AChE (O42275 24-633): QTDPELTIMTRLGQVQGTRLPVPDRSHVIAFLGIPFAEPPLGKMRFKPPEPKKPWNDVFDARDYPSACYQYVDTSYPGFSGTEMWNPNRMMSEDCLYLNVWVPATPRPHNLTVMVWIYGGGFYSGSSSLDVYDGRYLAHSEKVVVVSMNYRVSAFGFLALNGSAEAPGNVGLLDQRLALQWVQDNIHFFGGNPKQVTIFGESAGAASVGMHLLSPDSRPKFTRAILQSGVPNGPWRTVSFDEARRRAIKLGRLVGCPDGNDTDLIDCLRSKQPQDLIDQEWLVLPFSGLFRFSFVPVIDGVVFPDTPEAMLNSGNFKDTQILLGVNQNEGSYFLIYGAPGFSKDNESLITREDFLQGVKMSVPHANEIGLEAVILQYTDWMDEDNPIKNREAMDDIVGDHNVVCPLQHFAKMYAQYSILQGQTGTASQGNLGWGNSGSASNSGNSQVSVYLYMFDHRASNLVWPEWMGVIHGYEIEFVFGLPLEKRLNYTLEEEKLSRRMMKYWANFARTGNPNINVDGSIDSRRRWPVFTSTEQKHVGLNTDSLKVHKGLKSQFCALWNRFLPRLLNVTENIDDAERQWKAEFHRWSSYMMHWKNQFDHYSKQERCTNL

In the case of `Cc1cc(Cl)cc2c1NC(c1cc(Br)nn1-c1ncccc1Cl)N(C)C2=O` (centres unmarked) [2-(3-bromo-1-(3-chloropyridine-)-2-yl)-1H-pyrazol-5-yl-6-chloro-3,8-dimethyl-2,3-dihydroquinazolin-4(1H)-one], the mortality in data set [1] is recorded as 80%.

As to `Cc1nc2ccccc2c(=O)n1CC(=O)Nc1ccc(Br)cc1` [4a, N-(4-Bromophenyl)-2-(2-methyl-4-oxoquinazolin-3(4H)-yl)acetamide], the IC50 in data set [2] is 714 µM. In data set [2], the inhibition at 4 µg/mL was found to be 3.75%. Further, the inhibition at 20 µg/mL in data set [2] came out at 14%. In addition, the inhibition at 100 µg/mL in data set [2] was 28.6%. Further, in data set [2], the inhibition at 250 µg/mL was determined as 48.5%. Besides, the LC90 is given as 8.528 (7.729–9.730) μg/mL in data set [3] (24 h exposure), 6.396 (5.755–7.334) μg/mL in data set [3] (48 h exposure), 5.273 (4.620–6.340) μg/mL in data set [3] (72 h exposure) and 4.470 (3.864–5.530) μg/mL in data set [3] (96 h exposure). In addition, the LC50 in data set [3] (24 h) amounted to 5.82 µg/mL (≈ 15.6 µM); in data set [3] (48 h), 3.66 µg/mL (≈ 9.84 µM); in data set [3] (72 h), 2.26 µg/mL (≈ 6.07 µM); in data set [3] (96 h) it was 1.49 µg/mL (≈ 3.99 µM).

As for `Cc1nc2ccccc2c(=O)n1CC(=O)Nc1ccc(Cl)cc1` [4b, N-(4-Chlorophenyl)-2-(2-methyl-4-oxoquinazolin-3(4H)-yl)acetamide], in data set [2], the 50% inhibitory concentration (IC50) is 500 µM, the inhibition at 4 µg/mL is 18.1%, the inhibition at 20 µg/mL was 26.6% and the inhibition at 100 µg/mL was 34.7%. Moreover, in data set [2], the inhibition at 250 µg/mL was found to be 72.9%. In addition, in data set [3] (24 h exposure), the LC90 is given as 31.11 (26.90–37.20) μg/mL. Further, the LC90 in data set [3] (48 h exposure) was 7.610 (6.607–9.160) μg/mL. The LC90 in data set [3] (72 h exposure) is 6.945 (6.055–8.327) μg/mL. This compound also had an LC50 in data set [3] (24 h) of 12.7 µg/mL (≈ 38.7 µM). Moreover, the LC50 in data set [3] (48 h) amounted to 3.64 µg/mL (≈ 11.1 µM). This compound also yielded a 50% lethal concentration (LC50) in data set [3] (72 h) of 3.48 µg/mL (≈ 10.6 µM).

In the case of `Cc1nc2ccccc2c(=O)n1CC(=O)Nc1cccc(Cl)c1` [4c, N-(3-Chlorophenyl)-2-(2-methyl-4-oxoquinazolin-3(4H)-yl)acetamide], in data set [2], half-maximal inhibition (IC50) was put at 231 µM, the inhibition at 4 µg/mL amounted to 15.4%, the inhibition at 20 µg/mL stood at 29.3% and the inhibition at 100 µg/mL is 56.5%. Moreover, in data set [2], the inhibition at 250 µg/mL stood at 97.8%. This compound also gave an LC50 in data set [3] (24 h) of 15.1 µg/mL (≈ 45.9 µM). The compound also gave an LC50 in data set [3] (48 h) of 10.1 µg/mL (≈ 30.8 µM). The same compound came in with an LC50 in data set [3] (72 h) of 4.42 µg/mL (≈ 13.5 µM). This compound yielded an LC50 in data set [3] (96 h) of 1.8 µg/mL (≈ 5.49 µM).

In the case of `Cc1nc2ccccc2c(=O)n1CC(=O)Nc1ccccc1Cl` [4d, N-(2-Chlorophenyl)-2-(2-methyl-4-oxoquinazolin-3(4H)-yl)acetamide], in data set [2], half-maximal inhibition (IC50) required 462 µM, the inhibition at 4 µg/mL stood at 7.58%, the inhibition at 20 µg/mL worked out at 19.2% and the inhibition at 100 µg/mL came out at 36.5%. In addition, the inhibition at 250 µg/mL in data set [2] was 70.3%. Besides, the LC50 in data set [3] (24 h) stood at 52.4 µg/mL (≈ 160 µM). Besides, the LC50 in data set [3] (48 h) was found to be 22.7 µg/mL (≈ 69.3 µM). The same compound returned an LC50 in data set [3] (72 h) of 4.2 µg/mL (≈ 12.8 µM).

`COc1ccc(NC(=O)Cn2c(C)nc3ccccc3c2=O)cc1` [4e, N-(4-Methoxyphenyl)-2-(2-methyl-4-oxoquinazolin-3(4H)-yl)acetamide]: the LC90 is given as 25.81 (21.16–33.50) μg/mL in data set [3] (24 h exposure), 16.26 (12.95–22.06) μg/mL in data set [3] (48 h exposure), 12.27 (9.67–17.09) μg/mL in data set [3] (72 h exposure) and 7.414 (5.780–10.598) μg/mL in data set [3] (96 h exposure). Also, the LC50 in data set [3] (24 h) worked out at 9.25 µg/mL (≈ 28.6 µM); in data set [3] (48 h), 4.27 µg/mL (≈ 13.2 µM); in data set [3] (72 h), 2.76 µg/mL (≈ 8.52 µM); in data set [3] (96 h) it was 1.28 µg/mL (≈ 3.96 µM).

Take `Cc1ccc(NC(=O)Cn2c(C)nc3ccccc3c2=O)cc1` [4f, 2-(2-Methyl-4-oxoquinazolin-3(4H)-yl)-N-(p-tolyl)acetamide]: it took 186 µM to reach half-maximal inhibition in data set [2] (IC50). Also, the inhibition at 4 µg/mL in data set [2] was found to be 17.6%. The inhibition at 20 µg/mL in data set [2] is 34.2%. For the same compound, the inhibition at 100 µg/mL in data set [2] was determined as 62.8%. The inhibition at 250 µg/mL in data set [2] was 98.9%. In addition, the LC90 in data set [3] (24 h exposure) is on record as 14.67 (13.22–16.69) μg/mL; in data set [3] (48 h exposure), 14.33 (12.51–17.09) μg/mL; in data set [3] (72 h exposure), 11.29 (9.56–14.17) μg/mL. In addition, the values for the LC50 in data set [3] (24 h), in data set [3] (48 h) and in data set [3] (72 h) were 8.67 µg/mL (≈ 28.2 µM), 5.92 µg/mL (≈ 19.3 µM) and 2.08 µg/mL (≈ 6.78 µM), respectively.

Regarding `Cc1ccccc1NC(=O)Cn1c(C)nc2ccccc2c1=O` [4g, 2-(2-Methyl-4-oxoquinazolin-3(4H)-yl)-N-(o-tolyl)acetamide], in data set [2], the IC50 was 488 µM, the inhibition at 4 µg/mL is -1.33%, the inhibition at 20 µg/mL is 13.4% and the inhibition at 100 µg/mL was 34.6%. In data set [2], the inhibition at 250 µg/mL is 73.1%. Besides, in data set [4], the solubility entry is given as “insoluble; also recorded: not soluble”.

Take `Cc1nc2ccccc2c(=O)n1CC(=O)Nc1ccccc1` [4h, 2-(2-Methyl-4-oxoquinazolin-3(4H)-yl)-N-phenylacetamide]: the LC90 in data set [3] (96 h exposure) is recorded as >50 (96 h) μg/mL. The compound also had an LC50 in data set [3] (96 h) of over 50 µg/mL. Also, in data set [3] (compared with the other compounds), the “larvicidal activity (in words)” value is “less activity”.

On to `Cc1nc2ccccc2c(=O)n1CC(=O)Nc1ccc([N+](=O)[O-])cc1` [4i, 2-(2-Methyl-4-oxoquinazolin-3(4H)-yl)-N-(4-nitrophenyl)acetamide], for which, in data set [2], it took 454 µM to reach half-maximal inhibition (IC50), the inhibition at 4 µg/mL turned out to be 2.5%, the inhibition at 20 µg/mL was found to be 6.08% and the inhibition at 100 µg/mL was 35.5%. In addition, the inhibition at 250 µg/mL in data set [2] turned out to be 75.6%. In addition, the solubility result in data set [4] was “insoluble; also recorded: not soluble”.

With `Clc1cc(Cl)c2ncnc(SCc3ccc(Cl)nc3)c2c1` [6,8-dichloro-4-(((6-chloropyridine-3-yl)methyl)thio)quinazoline], the mortality rate in data set [5] is given as 85%.

With `COC(=O)C1=C(C)Nc2nc3ccc(I)cc3c(=O)n2C1c1ccc(Cl)cc1` (centres unmarked) [methyl 4-(4-chlorophenyl)-8-iodo-2-methyl-6-oxo-1,6-dihydro-4H-pyrimido[2,1-b]quinazoline-3-carboxylate], in data set [6], the “larvicidal activity (in words)” value was “significantly stronger than temephos”.

For `CC1(C)C(C=C(Cl)Cl)C1C(=O)OCc1cccc(Oc2ccccc2)c1` (centres unmarked) [permethrin, reference compound], the LC90 in data set [3] (24 h exposure) was 0.00246 (0.00192–0.00344) μg/mL. This compound also showed an LC50 in data set [3] (24 h) of 0.000643 µg/mL (≈ 0.00164 µM).

One may read the mortality as the share of the test organisms that died. One may read the IC50 as the concentration at which inhibition is half-maximal. The low end stands for greater potency, the high end for weaker potency. By LC50 is commonly meant the concentration lethal to half of the exposed cells or organisms. A high value points to lower toxicity.

(Values after PMC10357533 (ACS Omega, 2023).)
